In ChEMBL document CHEMBL1149300, “Novel retinoic acid metabolism blocking agents endowed with multiple biological activities are efficient growth inhibitors of human breast and prostate cancer cells in vitro and a human breast tumor xenograft in nude mice” (J Med Chem, 2004):
The source made the active and inactive calls. The rule behind the calls is not given here.

Experiments:
[1] = Inhibition of ATRA hydroxylase in Syrian golden hamster liver microsome assessed ATRA metabolism using [11.12-3H]-ATRA; type: microsomes, Mesocricetus auratus
How it was run: (§1)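 Microsomes from male Syrian golden hamster liver, or from T47D cells pretreated with 1 µM ATRA. Incubation in 0.1 M phosphate buffer pH 7.4 with NADPH, MgCl2 and BSA, inhibitor in DMSO; 3 min preincubation at 37 °C, then [11,12-3H]-ATRA for 30 min at 37 °C under oxygen. Ethyl acetate extraction, reverse-phase HPLC with radiometric detection; percent polar metabolites; IC50 from dose-response curves.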

Cytochrome P450 26A1 [2] = target: T1, Cytochrome P450 26A1 (Homo sapiens, UniProt O43174); assay: Inhibition of ATRA-induced CYP26 in human MCF7 cells assessed as ATRA metabolism using [11.12-3H]-ATRA up to 10 uM; type: functional, cell-based
T1 sequence (O43174 whole entry): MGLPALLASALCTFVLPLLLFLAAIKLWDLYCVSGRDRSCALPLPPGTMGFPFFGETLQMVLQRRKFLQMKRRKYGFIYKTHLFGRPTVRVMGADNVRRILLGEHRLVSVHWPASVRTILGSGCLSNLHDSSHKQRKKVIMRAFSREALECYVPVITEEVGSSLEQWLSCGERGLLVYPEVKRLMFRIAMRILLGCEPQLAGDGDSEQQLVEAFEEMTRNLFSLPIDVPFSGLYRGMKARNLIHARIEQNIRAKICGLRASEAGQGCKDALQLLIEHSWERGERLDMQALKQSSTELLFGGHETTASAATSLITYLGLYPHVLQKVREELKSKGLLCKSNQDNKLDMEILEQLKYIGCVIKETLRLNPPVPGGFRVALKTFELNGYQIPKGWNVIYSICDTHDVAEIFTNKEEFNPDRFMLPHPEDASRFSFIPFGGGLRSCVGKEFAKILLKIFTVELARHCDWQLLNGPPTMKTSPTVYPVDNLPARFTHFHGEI
How it was run: (§2)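 Cells seeded at 1 × 10^6 per well and pretreated with 1 µM ATRA for 12-15 h to induce CYP26. After washing, they were incubated 5 h with inhibitor (0.0001-10 µM) plus 0.001 µM [11,12-3H]-ATRA; stocks were in 95% ethanol. […] IC50 was taken from dose-response curves.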

Cytochrome P450 26A1 [3] = target: T1, Cytochrome P450 26A1; assay: Inhibition of ATRA-induced CYP26 in human T47D cells assessed as ATRA metabolism using [11.12-3H]-ATRA up to 10 uM; type: functional, cell-based; how it was run: as §2
LNCaP [4] = assay: Induction of cell differentiation in human LNCaP cells after 6 days; type: functional, cell-based
How it was run: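 LNCaP cells given 1 µM compound, alone or with 1 µM ATRA, for 6 days. Lysates (50 µg) run on 10% SDS-PAGE and Western blotted with anti-cytokeratin 8/18, β-actin as control. ECL detection; band intensity by densitometry taken as the differentiation marker.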

Cytochrome P450 26A1 [5] = target: T1, Cytochrome P450 26A1; assay: Inhibition of ATRA-induced CYP26 in human MCF7 cells assessed ATRA as metabolism using [11.12-3H]-ATRA; type: functional, cell-based
How it was run: (§3)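 MCF-7 or T47D cells (1 × 10^6 per well) induced with 1 µM ATRA for 12-15 h, washed, then given inhibitor (0.0001-10 µM, ethanol stock) plus 0.001 µM [11,12-3H]-ATRA for 5 h. Media and cells extracted with ethyl acetate; metabolites measured by reverse-phase HPLC with radiometric detection; IC50 from dose-response curves.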

Cytochrome P450 26A1 [6] = target: T1, Cytochrome P450 26A1; assay: Inhibition of ATRA-induced CYP26 in human T47D cells assessed as ATRA metabolism using [11.12-3H]-ATRA; type: functional, cell-based; how it was run: as §3
Cytochrome P450 26A1 [7] = target: T1, Cytochrome P450 26A1; assay: Inhibition of ATRA-induced CYP26 in human T47D cell microsome assessed as ATRA metabolism using [11.12-3H]-ATRA; type: functional, microsomes; how it was run: as §1
MCF7 [8] = assay: Growth inhibition of human MCF7 cells after 6 days by MTT assay; type: functional, cell-based; details: MCF7, 144 h
How it was run: (§4)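 MCF-7 (IMEM, 5% FBS) or T47D (RPMI 1640, 10% FBS) cells, 1 × 10^4 per well, adhered ~18 h, then exposed to 0.0001-10 µM drug (ethanol) for 6 days with media and drug renewed on day 4. MTT for 2 h, formazan dissolved in DMSO, A540. Triplicate wells, 2-3 experiments; IC50 by nonlinear regression.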

T47D [9] = assay: Growth inhibition of human T47D cells after 6 days by MTT assay; type: functional, cell-based; details: 144 h; how it was run: as §4
MDA-MB-231 [10] = assay: Growth inhibition of human MDA-MB-231 cells up to 10 uM after 6 days by MTT assay; type: functional, cell-based
LNCaP [11] = assay: Growth inhibition of human LNCaP cells after 6 days by MTT assay; type: functional, cell-based; details: 144 h
How it was run: (§5)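 LNCaP cells (1 × 10^4) on poly-L-lysine-coated wells, attached 36 h; PC-3 cells (1 × 10^4), uncoated, attached 24 h; both in RPMI 1640. Treated with a concentration range of drug for 6 days, medium changed every 3 days. MTT read-out at 540 nm; IC50 by nonlinear regression from at least two experiments.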

PC-3 = assay: Growth inhibition of human PC3 cells after 6 days by MTT assay; type: functional, cell-based; details: PC-3, 144 h; how it was run: as §5
[12] = target: T2, Retinoic acid receptor alpha (Homo sapiens, UniProt P10276); assay: Displacement of [11,12-3H]ARTA from RARalpha
T2 sequence (P10276 whole entry): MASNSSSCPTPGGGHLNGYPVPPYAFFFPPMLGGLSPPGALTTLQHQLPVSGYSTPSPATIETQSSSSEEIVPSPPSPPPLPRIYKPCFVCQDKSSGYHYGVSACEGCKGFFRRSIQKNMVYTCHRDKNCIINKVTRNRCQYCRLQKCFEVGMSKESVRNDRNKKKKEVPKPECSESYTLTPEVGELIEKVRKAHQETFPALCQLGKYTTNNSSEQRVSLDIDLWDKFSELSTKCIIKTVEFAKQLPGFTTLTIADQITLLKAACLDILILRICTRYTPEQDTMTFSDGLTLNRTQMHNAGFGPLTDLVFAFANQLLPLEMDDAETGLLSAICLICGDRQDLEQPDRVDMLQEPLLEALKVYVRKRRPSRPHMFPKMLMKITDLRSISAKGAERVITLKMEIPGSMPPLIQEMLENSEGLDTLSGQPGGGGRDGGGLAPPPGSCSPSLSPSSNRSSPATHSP
How it was run: (§6)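 Recombinant S-Tag RARα, RARβ or RARγ fusion protein extracts (10-30 µg/mL total protein) in HEPES pH 7.9 binding buffer. Incubated with 1 nM [3H]all-trans-RA and 0-500 nM test compound for 3 h at 27 °C.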

[13] = target: T3, Retinoic acid receptor beta (Homo sapiens, UniProt P10826); assay: Displacement of [11,12-3H]ARTA from RARbeta; how it was run: as §6
T3 sequence (P10826 whole entry): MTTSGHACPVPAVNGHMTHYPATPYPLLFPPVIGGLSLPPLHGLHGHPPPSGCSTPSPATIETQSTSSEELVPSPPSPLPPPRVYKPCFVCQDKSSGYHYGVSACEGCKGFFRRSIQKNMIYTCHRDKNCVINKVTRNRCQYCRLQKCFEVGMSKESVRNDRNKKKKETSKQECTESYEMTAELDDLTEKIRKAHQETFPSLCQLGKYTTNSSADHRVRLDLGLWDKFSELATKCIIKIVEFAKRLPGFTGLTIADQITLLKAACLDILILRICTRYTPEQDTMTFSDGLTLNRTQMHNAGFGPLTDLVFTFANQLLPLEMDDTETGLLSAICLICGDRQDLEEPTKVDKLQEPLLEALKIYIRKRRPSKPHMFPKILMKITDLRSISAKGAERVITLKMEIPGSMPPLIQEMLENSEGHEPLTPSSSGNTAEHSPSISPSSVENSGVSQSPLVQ

[14] = Displacement of [11,12-3H]ARTA from RARgamma; parameters: species or system Homo sapiens
How it was run: as §6, with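 “°C. Nonspecific binding measured with a 200-fold excess of unlabeled RA; IC50 from dose-response curves, at least two experiments.” for “°C.”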

MCF7 [15] = assay: Induction of apoptosis in human MCF7 cells at 1 uM for 6 days by TUNEL assay; type: functional, cell-based
How it was run: (§7)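 MCF-7 or T47D cells exposed to 1 µM compound for 6 days, then trypsinized, fixed in 1% paraformaldehyde and stored in 70% ethanol at -20 °C overnight. TdT/BrdUTP labeling (APO-BRDU TUNEL), fluorescein anti-BrdU plus PI/RNase stain; apoptotic cells counted by flow cytometry.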

T47D [16] = assay: Induction of apoptosis in human T47D cells at 1 uM for 6 days by TUNEL assay; type: functional, cell-based; how it was run: as §7
MCF7 [17] = assay: Reduction of tumor growth in MCF7 cells xenografted ovariectomized mouse at 0.033 mmol/kg, sc for 6 weeks relative to control; type: functional, Homo sapiens; parameters: scale not given: the % may be the effect or the level left
How it was run: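 Female ovariectomized nude mice received estrogen pellets. MCF-7 cells (2 × 10^6 in Matrigel) were injected sc into both flanks and grown 4-5 weeks to 200-300 mm3. Groups of n = 5 were dosed sc once daily, 6 days/week for 6 weeks, vehicle 0.3% HPC, 200 µL. Tumors were measured weekly by caliper, volume = (4/3)πr1²r2, and change was compared with vehicle controls.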

MDA-MB-231 [18] = assay: Growth inhibition of human MDA-MB-231 cells after 6 days by MTT assay; type: functional, cell-based; details: MDA-MB-231, 144 h

Row | Structure (SMILES) | IC50 [1] | Ki [1] | IC50 (Cytochrome P450 26A1 [6]) | IC50 (Cytochrome P450 26A1 [7]) | IC50 (MCF7 [8]) | IC50 (LNCaP [11]) | IC50 (PC-3) | further results
1 | Clc1cccc(C(c2ccc3[nH]cnc3c2)n2ccnc2)c1 (stereo not drawn) [LIAROZOLE] | 6000 nM |  |  |  |  |  |  | Activity (Cytochrome P450 26A1 [2]): Not Active; Activity (Cytochrome P450 26A1 [3]): Not Active
2 | COC(=O)/C=C(C)/C=C/C=C(C)/C=C/C1=C(C)C(=N/O)/CCC1(C)C | 23 nM |  |  |  |  |  |  | 
3 | CC1=C(/C=C/C(C)=C/C=C/C(C)=C/C(=O)O)C(C)(C)CCC1n1ccnc1 (racemic) | 2.33 nM | 0.22 nM | 6.3 nM | 2.4 nM | 490 nM | 10 µM | 7.7 µM | Activity (LNCaP [4]): Active; IC50 (Cytochrome P450 26A1 [5]): 10.9 nM; IC50 (T47D [9]): 3 nM; Activity (MDA-MB-231 [10]): inactive; IC50 [12]: 20 nM; IC50 [13]: 175 nM; IC50 [14]: 45 nM; Activity (MCF7 [15]): Active; Activity (T47D [16]): Active; Activity (MCF7 [17]): 85.2%
4 | CC1=C(/C=C/C(C)=C/C=C/C(C)=C/C(=O)Nc2ccc(O)cc2)C(C)(C)CCC1 [FENRETINIDE] | 31800 nM |  |  |  | 150 nM | 7.5 µM | 3.6 µM | IC50 (MDA-MB-231 [18]): 7.7 µM
5 | COC(=O)/C=C(C)/C=C/C=C(C)/C=C/C1=C(C)[C@H](n2ccnc2)CCC1(C)C (stereo in doubt; (+)-5) |  |  | 6000 nM | 800 nM |  |  |  | 
6 | COC(=O)/C=C(C)/C=C/C=C(C)/C=C/C1=C(C)C(n2cnnc2)CCC1(C)C (racemic) | 21.7 nM |  |  |  |  |  |  | 
7 | COC(=O)/C=C(C)/C=C/C=C(C)/C=C/C1=C(C)C(n2cncn2)CCC1(C)C (racemic) | 2 nM |  |  |  |  |  |  | 
8 | CC1=C(/C=C/C(C)=C/C=C/C(C)=C\C(=O)O)C(C)(C)CCC1n1ccnc1 (racemic) | 119 nM | 4.12 nM |  |  |  |  |  | IC50 [12]: 100 nM; IC50 [13]: 175 nM; IC50 [14]: 65 nM
9 | CC1=C(/C=C/C(C)=C/C=C/C(C)=C/C(=O)n2ccnc2)C(C)(C)CCC1n1ccnc1 (racemic) | 0.05 nM | 62 nM | 10 nM | 5.2 nM | 130 nM | 10 µM | 5.8 µM | Activity (LNCaP [4]): Active; IC50 (Cytochrome P450 26A1 [5]): 24.7 nM; IC50 (T47D [9]): 9 nM; Activity (MDA-MB-231 [10]): inactive; Activity (MCF7 [15]): Active; Activity (T47D [16]): Active
